Measurements: ChEMBL document CHEMBL1157808, “Synthesis and biological evaluation of phenolic 4,5-dihydroisoxazoles and 3-hydroxy ketones as estrogen receptor alpha and beta agonists” (Bioorg Med Chem, 2010)
The source made the active and inactive calls. No cut-off for these calls is given here.

Experiments:
[1] = molecular target: T1, Estrogen receptor (Homo sapiens) (UniProt P03372); assay: Induction of ERalpha-mediated pS2 gene expression in human MCF7 cells at 10 nM after 24 hrs by real-time quantitative PCR analysis; format: cell-based
T1 sequence (whole entry): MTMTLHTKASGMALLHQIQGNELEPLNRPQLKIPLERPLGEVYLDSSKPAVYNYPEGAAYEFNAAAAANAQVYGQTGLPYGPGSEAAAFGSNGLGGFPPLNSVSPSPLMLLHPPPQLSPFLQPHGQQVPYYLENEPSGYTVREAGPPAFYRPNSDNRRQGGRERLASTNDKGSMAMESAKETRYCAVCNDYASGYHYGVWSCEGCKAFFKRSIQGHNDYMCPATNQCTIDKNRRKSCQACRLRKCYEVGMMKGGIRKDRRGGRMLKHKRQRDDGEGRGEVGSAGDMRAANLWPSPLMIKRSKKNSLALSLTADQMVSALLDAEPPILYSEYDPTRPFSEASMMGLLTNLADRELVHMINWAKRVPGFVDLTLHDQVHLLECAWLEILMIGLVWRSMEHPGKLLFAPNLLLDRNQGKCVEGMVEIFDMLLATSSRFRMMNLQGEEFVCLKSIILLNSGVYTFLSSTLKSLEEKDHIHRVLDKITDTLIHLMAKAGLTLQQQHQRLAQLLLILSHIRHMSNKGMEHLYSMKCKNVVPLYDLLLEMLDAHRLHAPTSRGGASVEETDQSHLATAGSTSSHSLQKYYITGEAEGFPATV
Summary of the method: (§1)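 MCF-7 cells were grown overnight in phenol red-free DMEM with 5% charcoal-stripped FBS. They were then exposed to ligand at 10 nM final or to solvent for 6 h or 24 h. Total RNA was extracted and reverse-transcribed. pS2 mRNA was measured by TaqMan real-time qPCR with RPLPO as reference and reported as fold change relative to control.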

[2] = molecular target: T1, Estrogen receptor (Homo sapiens); assay: Antagonist activity at ERalpha in human MCF7 cells assessed as decrease in 3,17-beta-estradiol-induced pS2 gene expression at 1 uM after 24 hrs by real-time quantitative PCR analysis; format: functional, cell-based
Summary of the method: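 Competition format: MCF-7 cells were first grown overnight in phenol red-free DMEM with 5% charcoal-stripped FBS. They were then co-treated for 24 h with 10 nM E2 plus 1 μM compound. Total RNA was extracted and pS2 mRNA was quantified by TaqMan real-time qPCR, normalized to RPLPO.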

[3] = molecular target: T1, Estrogen receptor (Homo sapiens); assay: Agonist activity at ERalpha expressed in HEK293 cells at 10 uM after 24 hrs by luciferase reporter gene assay relative to 3,17-beta-estradiol; format: functional, cell-based
Summary of the method: (§2)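 HEK293 cells (no endogenous ER) in phenol-free DMEM with 5% delipidated FBS were transfected for 4 h with 5 ng ERα or ERβ expression vector, 75 ng pERE2TATA-LUC reporter and 20 ng pCMVβ. Cells then received 10 μM compound, 10 nM E2 or vehicle (0.1% v/v) for 24 h. Luciferase was normalized to β-galactosidase and expressed as 100% × (test − vehicle)/(E2 − vehicle). Values are means of at least three independent transfections.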

[4] = molecular target: T1, Estrogen receptor (Homo sapiens); assay: Induction of ERalpha-mediated pS2 gene expression in human MCF7 cells at 10 nM after 6 hrs by real-time quantitative PCR analysis relative to control; format: cell-based; summary of the method: as §1
[5] = molecular target: Estrogen receptor beta (Homo sapiens) (UniProt Q92731); assay: Agonist activity at ERbeta expressed in HEK293 cells at 10 uM after 24 hrs by luciferase reporter gene assay relative to 3,17-beta-estradiol; format: functional, cell-based; summary of the method: as §2
Sequence of Estrogen receptor beta (Homo sapiens) (Q92731 whole entry): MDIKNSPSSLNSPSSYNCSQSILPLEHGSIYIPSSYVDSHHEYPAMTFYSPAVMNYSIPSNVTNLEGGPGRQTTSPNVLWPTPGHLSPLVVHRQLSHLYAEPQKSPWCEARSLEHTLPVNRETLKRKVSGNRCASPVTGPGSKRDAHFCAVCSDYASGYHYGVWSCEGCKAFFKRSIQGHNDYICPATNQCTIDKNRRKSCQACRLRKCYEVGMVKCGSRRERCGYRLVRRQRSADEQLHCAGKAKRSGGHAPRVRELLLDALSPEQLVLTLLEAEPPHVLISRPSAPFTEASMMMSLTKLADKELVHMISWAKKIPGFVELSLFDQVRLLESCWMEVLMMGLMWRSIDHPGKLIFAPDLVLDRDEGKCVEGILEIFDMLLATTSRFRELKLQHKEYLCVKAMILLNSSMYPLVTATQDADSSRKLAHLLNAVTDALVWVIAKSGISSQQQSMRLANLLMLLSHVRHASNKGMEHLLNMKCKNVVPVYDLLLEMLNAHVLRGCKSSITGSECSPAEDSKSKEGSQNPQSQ

[6] = Selectivity for ERalpha over ERbeta
Homo sapiens = organism: Homo sapiens; assay: Selectivity ratio of relative binding affinity for human ERalpha to relative binding affinity for human ERbeta
Summary of the method: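 COS-1 cells in DMEM with 10% delipidated FBS were transfected for 24 h with human ERα or ERβ vector (pSG5-hERα/β). Cells were washed, lysed in 0.5 M NaOH at 56 °C for 15 min and counted by scintillation, with nonspecific binding subtracted.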

[7] = molecular target: T1, Estrogen receptor (Homo sapiens); assay: Induction of ERalpha-mediated pS2 gene expression in human MCF7 cells at 10 uM after 24 hrs by real-time quantitative PCR analysis; format: cell-based
[8] = molecular target: T1, Estrogen receptor (Homo sapiens); assay: Ratio of compound to 3,17-beta-estradiol binding affinity at ERalpha expressed in COS-1 cells

SMILES | Activity [1] | inhibition [2] | Activity [3] | fold change (FC) [4] | Activity [5] | Selectivity ratio [6] | Ratio (Homo sapiens) | Activity [7] | Ratio [8]
Oc1ccc(CCCC2=NOC(c3ccccc3)C2)cc1 (single isomer, unassigned; 45a) | inactive | 32% | 104% | 1.8 | 44.7% | 2 | 157 | – | –
Oc1ccc(CCCC2=NOC(c3ccccc3)C2)cc1 (single isomer, unassigned; 45b) | inactive | 27% | 65% | – | 77.1% | – | 41 | inactive | –
CC1(c2ccccc2)CC(CCCc2ccc(O)cc2)=NO1 (single isomer, unassigned; 46a) | – | – | 14.4% | – | -0.9% | – | 13 | – | –
CC1(c2ccccc2)CC(CCCc2ccc(O)cc2)=NO1 (single isomer, unassigned; 46b) | – | – | 13.6% | – | 10.6% | – | 1 | – | –
O=C(CCCc1ccc(O)cc1)CC(O)c1ccccc1 (single isomer, unassigned; 50a) | inactive | 23% | 139% | – | 170% | – | 4 | inactive | 2
O=C(CCCc1ccc(O)cc1)CC(O)c1ccccc1 (single isomer, unassigned; 50b) | Active | 29% | 140% | – | 155% | – | 5 | – | –
c1ccc(CCCC2=NOC(c3ccccc3)C2)cc1 (stereo in doubt; 43b) | – | – | 11.5% | – | 17.2% | – | 1 | – | –
